Measured values from ChEMBL document CHEMBL4196159 (ACS Med Chem Lett, 2018).
Values after ≈ are worked out from the molar mass of the structure shown.

Columns and labels:
[1] = Volume of distribution in Beagle dog at 1 mg/kg, iv administered as bolus dose or 2 mg/kg, po; assay type: ADME, organism-based, Canis lupus familiaris; conditions: in vivo
Procedure, shortened: (§1)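 Male Han Wistar rats and male Beagle dogs, at least n = 2. Compound given at 1 mg/kg i.v. Parameters derived from plasma concentrations.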

in vitro [2] = conditions: rat, hepatocytes
[3] = Oral bioavailability in Han Wistar rat at 2 mg/kg; assay type: ADME, organism-based; conditions: in vivo
[4] = Terminal half life in Beagle dog at 1 mg/kg, iv administered as bolus dose; assay type: ADME, organism-based, Canis lupus familiaris; conditions: in vivo, read-out: beta t1/2 (converted); procedure, shortened: as §1
physchem [5] = conditions: octanol/buffer, pH 7.4
[6] = Clearance in Han Wistar rat at 1 mg/kg, iv administered as bolus dose or 2 mg/kg, po; assay type: ADME, organism-based; conditions: in vivo; procedure, shortened: as §1
[7] = Intrinsic clearance in human cryopreserved hepatocytes assessed per million cells at 1 uM measured after 30 mins by HPLC analysis; assay type: ADME, cell-based, Hepatocyte; conditions: read-out: CLH
Procedure, shortened: (§2)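 Intrinsic clearance (Clint) measured in fresh dog hepatocytes or cryopreserved human hepatocytes.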

[8] = Intrinsic clearance in dog hepatocytes assessed per million cells at 1 uM measured after 30 mins by HPLC analysis; assay type: ADME, cell-based, Canis lupus familiaris, Hepatocyte; conditions: read-out: CLH; procedure, shortened: as §2
[9] = Volume of distribution in Han Wistar rat at 1 mg/kg, iv administered as bolus dose or 2 mg/kg, po; assay type: ADME, organism-based; conditions: in vivo; procedure, shortened: as §1
[10] = Clearance in Beagle dog at 1 mg/kg, iv administered as bolus dose or 2 mg/kg, po; assay type: ADME, organism-based, Canis lupus familiaris; conditions: in vivo; procedure, shortened: as §1
[11] = Terminal half life in Han Wistar rat at 1 mg/kg, iv administered as bolus dose; assay type: ADME, organism-based; conditions: in vivo, read-out: beta t1/2 (converted); procedure, shortened: as §1
Mus musculus = experiment: Time at which plasma concentration stays above in-vitro cellular IC50 for ATM autophosphorylation at Ser1981 residue in human HT-29 cells in mouse at 10 mg/kg, po; assay type: ADME, organism-based; conditions: in vivo
Procedure, shortened: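 Mice given 10 mg/kg orally. Free plasma concentration over time compared with the in vitro cellular ATM IC50.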

in vitro [12] = conditions: human, liver microsomes
[13] = Oral bioavailability in Beagle dog at 2 mg/kg; assay type: ADME, organism-based, Canis lupus familiaris; conditions: in vivo
physchem [14] = conditions: phosphate buffer, pH 7.4
[15] = Volume of distribution at steady state in rat at 0.5 mg/kg, iv or 1 mg/kg, po; assay type: ADME, organism-based; conditions: in vivo, read-out: Vdss
Procedure, shortened: (§3)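 Rats dosed 0.5 mg/kg i.v. and 1 mg/kg orally. Pharmacokinetic parameters taken from plasma levels.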

[16] = Clearance in rat at 0.5 mg/kg, iv or 1 mg/kg, po; assay type: ADME, organism-based; conditions: in vivo; procedure, shortened: as §3
[17] = Oral bioavailability in rat at 1 mg/kg; assay type: ADME, organism-based; conditions: in vivo; procedure, shortened: as §3
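Throughout, for logD: Shake-flask partitioning between octanol and buffer, equilibrated for 30 min before measurement.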

Structure (SMILES) | hepatocyte CLint at 0.5 h, 1 µM (in vitro [2]) [µL/min/1e6 cells] | logD at 0.5 h (physchem [5]) | microsomal CLint at 0.5 h, 1 µM (in vitro [12]) [µL/min/mg] | solubility thermodynamic at 24 h (physchem [14]) [µM] | other results
CNC(=O)c1nnc2ccc(-c3ccc(OCCCN(C)C)nc3)cc2c1N[C@@H](C)C1CCOCC1 | 5.7 | 2.3 | 22 | 880 (≈ 434 µg/mL) | Vd [1]: 14 L/kg; bioavailability [3]: 41%; half-life [4]: 4.7 h; clearance [6]: 7.8 mL/min/kg; hepatocyte CLint at 1 µM [7]: 4.1 µL/min/1e6 cells; hepatocyte CLint at 1 µM [8]: 8.8 µL/min/1e6 cells; Vd [9]: 2.8 L/kg; clearance [10]: 48 mL/min/kg; half-life [11]: 5.6 h; Time (Mus musculus): > 12 h; bioavailability [13]: 35%
CNC(=O)c1nnc2ccc(-c3ccc(COC)nc3)cc2c1N[C@@H](C)C1CCOCC1 | 5.8 | 3 | 42 | 34 (≈ 14.8 µg/mL) | –
COCc1ccc(-c2ccc3ncc(C(N)=O)c(N[C@@H](C)C4CCOCC4)c3c2)cn1 | < 5.3 | – | 26 | – | –
C[C@H](Nc1c(C(N)=O)nnc2ccc(-c3ccc(OCCCN4CCCC4)nc3)cc12)C1CCOCC1 | 1.9 | 1.9 | 23 | 620 (≈ 313 µg/mL) | –
COCc1ccc(-c2ccc3nnc(C(N)=O)c(N[C@@H](C)c4nn(C)cc4C)c3c2)cn1 | 18 | 2.8 | 31 | 8 (≈ 3.45 µg/mL) | –
C[C@H](Nc1c(C(N)=O)nnc2ccc(-c3ccc(NCCN(C)C)nc3)cc12)C1CCOCC1 | 4.2 | 2 | 18 | > 1000 | –
COCc1ccc(-c2ccc3nnc(C(N)=O)c(N[C@@H](C)c4ccn(C)n4)c3c2)cn1 | 4.9 | 3 | 14 | 76 (≈ 31.7 µg/mL) | –
C[C@H](Nc1c(C(N)=O)nnc2ccc(-c3ccc(OCCCN(C)C)nc3)cc12)C1CCOCC1 | 3.4 | 1.9 | 28 | 870 (≈ 416 µg/mL) | Vd [1]: 20 L/kg; bioavailability [3]: 26%; half-life [4]: 6.2 h; clearance [6]: 25 mL/min/kg; hepatocyte CLint at 1 µM [7]: 2.8 µL/min/1e6 cells; hepatocyte CLint at 1 µM [8]: 5.1 µL/min/1e6 cells; Vd [9]: 5.5 L/kg; clearance [10]: 49 mL/min/kg; half-life [11]: 4.1 h; bioavailability [13]: 43%
COCc1ccc(-c2cc3c(N[C@@H](C)c4ccn(C)n4)c(C(N)=O)cnc3cc2F)cn1 | – | – | 15 | – | –
C[C@H](Nc1c(C(N)=O)nnc2ccc(-c3ccc(OCCN(C)C)nc3)cc12)c1ccn(C)n1 | 13 | 1.9 | 25 | 910 (≈ 419 µg/mL) | –
Cc1cn(C)nc1[C@H](C)Nc1c(C(N)=O)nnc2ccc(-c3ccc(OCCCN4CCCC4)nc3)cc12 | 8.1 | 2.1 | 40 | 510 (≈ 262 µg/mL) | –
COCc1ccc(-c2ccc3nnc(C(N)=O)c(N[C@@H](C)C4CCOCC4)c3c2)cn1 | 5.6 | 2.7 | 33 | > 1000 | Vd [15]: 0.7 L/kg; clearance [16]: 21 mL/min/kg; bioavailability [17]: 56%
CNC(=O)c1nnc2ccc(-c3ccc(OCCN(C)C)nc3)cc2c1N[C@@H](C)C1CCOCC1 | 4.8 | 2.5 | 26 | 990 (≈ 474 µg/mL) | –
CNC(=O)c1nnc2ccc(-c3ccc(OCCCN(C)C)nc3)cc2c1N[C@@H](C)c1nn(C)cc1C | 6.7 | 2.3 | 33 | 620 (≈ 312 µg/mL) | –
C[C@H](Nc1c(C(N)=O)nnc2ccc(-c3ccc(OCCCN4CCCC4)nc3)cc12)c1ccn(C)n1 | 4.6 | 1.8 | 10 | 490 (≈ 245 µg/mL) | –
C[C@H](Nc1c(C(N)=O)nnc2ccc(-c3ccc(OCCCN(C)C)nc3)cc12)c1ccn(C)n1 | 7 | 1.7 | 10 | 65 (≈ 30.8 µg/mL) | –
Cc1cn(C)nc1[C@H](C)Nc1c(C(N)=O)nnc2ccc(-c3ccc(OCCCN(C)C)nc3)cc12 | 12 | 2.1 | 27 | 290 (≈ 142 µg/mL) | –
